Laboratory results from ChEMBL document CHEMBL1133648, “Synthesis, stability, antiviral activity, and protease-bound structures of substrate-mimicking constrained macrocyclic inhibitors of HIV-1 protease” (J Med Chem, 2000).

Tests used:
[1] = target: Human immunodeficiency virus type 1 protease (Human immunodeficiency virus 1, UniProt Q72874); experiment: Inhibitory constant against HIV-1 protease
[2] = target: Human immunodeficiency virus type 1 protease (Human immunodeficiency virus 1) (UniProt Q72874); details: MT2
MT2 [3] = experiment: Concentration of compound causing death in 10% or less of cells in the absence of virus in MT2 cells infected with HIV-2 strain (ROD); type: functional, Homo sapiens
Outline: (§1)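 Cytotoxicity controls run alongside the Melbourne antiviral test: uninfected MT2 cells at 5 × 10⁴ per well in RF10, or PBMCs at 3.75 × 10⁵ per well in RF10/IL-2, exposed to duplicate drug dilutions made from a 20 mM stock in 60% v/v ethanol. Incubated 6–7 days at 37 °C, 5% CO₂, then viable cells counted by trypan blue exclusion. CC₁₀ is the highest concentration keeping counts ≥90% of the cell-only control.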

[4] = target: Human immunodeficiency virus type 1 protease (Human immunodeficiency virus 1) (UniProt Q72874); details: PBMC
MT2 [5] = experiment: (§2) Concentration required for causing death in 10% or less of cells in the absence of virus in MT2 cells infected with HIV-1 237288 strain; type: functional, Homo sapiens; outline: as §1
[6] = tested on: Human immunodeficiency virus 1; experiment: Concentration required for causing death in 10% or less of cells in the absence of virus in PBMC cells infected with HIV-1 237288 strain; type: functional; outline: as §1
MT2 [7] = experiment: Concentration which causing death in 10% or less of cells in the absence of virus in MT2 cells infected with HIV-1 strain 237288; outline: as §1
MT2 [8] = experiment: as §2; type: functional, Human immunodeficiency virus 1; outline: as §1
MT2 [9] = experiment: Concentration required for causing death in 10% or less of cells in the absence of virus on MT2 cells infected with HIV-1 strain 237288; type: functional, Homo sapiens; outline: as §1
[10] = target: Human immunodeficiency virus type 1 protease (Human immunodeficiency virus 1) (UniProt Q72874); experiment: Inhibition of virion associated RT activity relative to untreated, infected control in PBMC cells infected with HIV-1 237288 strain; type: cell-based
Outline: (§3)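 Drug dilutions, from a 20 mM stock in 60% v/v ethanol, added in duplicate to MT2 cells (5 × 10⁴ in RF10) or PBMCs (3.75 × 10⁵ in RF10/IL-2). Virus added immediately after: HIV-1 #237288 or HIV-2 ROD, 200 TCID₅₀ for MT2 or 300 TCID₅₀ for PBMC. After 6–7 days at 37 °C, supernatant virus precipitated with PEG and virion RT counted by scintillation, as % of virus-only control. IC₅₀ and IC₉₀ are the concentrations giving 50% and 90% reduction.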

[11] = target: Human immunodeficiency virus type 1 protease (Human immunodeficiency virus 1) (UniProt Q72874); experiment: Inhibition of virion associated RT activity (90% decrease) relative to untreated, infected control on MT2 cells infected with HIV-1 237288 strain; type: cell-based; outline: as §3

Work on `CC[C@@H](C)[C@@H]1NC(=O)[C@@H](NC[C@@H](O)[C@H](Cc2ccccc2)NC(=O)[C@@H](NC(=O)c2ccc3ccccc3n2)C(C)C)Cc2ccc(cc2)OCCCNC1=O` yielded a Ki [1] of 0.3 nM.

`CC(C)CCN(C[C@@H](O)[C@@H]1Cc2ccc(cc2)OCCCCCC(=O)N[C@@H](C(C)C)C(=O)N1)S(=O)(=O)c1ccc(N)cc1` was tested, and the IC90 [2] was 220 nM, the CC10 (MT2 [3]) was 10000 nM and the IC90 [4] was 880 nM. The CC10 (MT2 [5]) was 10000 nM and the CC10 [6] was 50000 nM.

`CC(C)CN(C[C@@H](O)[C@H](Cc1ccccc1)NC(=O)O[C@H]1CCOC1)S(=O)(=O)c1ccc(N)cc1` gave a CC10 (MT2 [7]) of 10000 nM.

With `CC(C)(C)NC(=O)[C@@H]1CN(Cc2cccnc2)CCN1C[C@@H](O)C[C@@H](Cc1ccccc1)C(=O)N[C@H]1c2ccccc2C[C@H]1O.O` the IC90 [2] was 93 nM, the CC10 (MT2 [8]) was 10000 nM and the CC10 [6] was 10000 nM.

`CCC(C)[C@@H]1NC(=O)[C@@H](NC[C@@H](O)C[C@@H](Cc2ccccc2)C(=O)N[C@H]2c3ccccc3C[C@H]2O)Cc2ccc(cc2)OCCCCCNC1=O` (stereo not given in full) was tested, and the CC10 (MT2 [9]) was 30000 nM, the IC90 [10] was 220 nM and the CC10 (MT2 [3]) was 30000 nM. For the same compound, the CC10 [6] was 50000 nM and the IC90 [11] was 100 nM.
